Laboratory results as given in article PMC8992012 (Bioorganic & medicinal chemistry, 2021).
pEC50: −log10 of the molar value. Entries after “also recorded” stand apart in the source; their conditions may differ.

Legend:
NF-κB [1] = assay: Confirmatory kinetic screening, cell-based NF-κB FRET assay with LPS; set-up: species or system human; settings: 12h incubation, 21 HTS actives
IL-8 = IL-8 release in THP-1 cells; format: cell-based, human; settings: 5 μM compound; for IL-8 induction with LPS: LPS 1 ng/mL, compared to Veh+LPS; for IL-8 induction, compound alone: without LPS, compared to Veh
Summary of the method: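 THP-1 cells were exposed overnight to 5 μM test compound or vehicle (0.5% DMSO), with or without LPS at 1 ng/mL. Secreted IL-8 in a portion of the supernatant was quantified by ELISA.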

NF-κB [2] = assay: NF-κB activation using THP1-Blue NF-κB cells; format: cell-based, human; settings: for pEC50: read-out: EC50 NF-κB induction in the presence of LPS, with LPS (10 ng/mL), THP1-Blue NF-κB cells, SEAP; for pEC50 / NF-κB activity (in words, SAR text to Table 1): 20h; for NF-κB activity (in words, SAR text to Table 1): compound alone, 5 μM
Summary of the method: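 THP1-Blue NF-κB cells carry a stably integrated NF-κB-inducible SEAP. They were plated at 10^5 cells/well in RPMI with 10% FBS, penicillin, streptomycin and Normocin, then treated for 20 h with 5 μM test compound (0.5% DMSO final), alone or with LPS at 10 ng/mL. Supernatant SEAP was read colorimetrically at 630 nm. Signals were two-point normalized: baseline (vehicle or LPS) 100%, reference hit 200%.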

**Q.** `Cc1ccc(C)c(-c2csc(NC(=O)c3ccc(S(=O)(=O)N4CCCCC4)cc3)n2)c1` [Compound 1, N-(4-(2,5-dimethylphenyl)thiazol-2-yl)-4-(piperidin-1-ylsulfonyl)benzamide] was tested. Which “NF-κB enhancement activity at 12h in the presence of LPS” value (NF-κB [1]) did it give?
**A.** most potent

**Q.** What about the “IL-8 induction with LPS” value (IL-8) of the same molecule?
**A.** significantly enhanced

**Q.** And the “IL-8 induction, compound alone” value (IL-8)?
**A.** induced IL-8

**Q.** And the pEC50 (NF-κB [2])?
**A.** 5.64

**Q.** For `Cc1ccc(Br)c(-c2csc(NC(=O)c3ccc(S(=O)(=O)N4CCCCC4)cc3)n2)c1` [Compound 12d, N-(4-(2-bromo-5-methylphenyl)thiazol-2-yl)-4-(piperidin-1-ylsulfonyl)benzamide], which “IL-8 induction with LPS” value (IL-8) is on record?
**A.** significantly enhanced

**Q.** And the “IL-8 induction, compound alone” value (IL-8)?
**A.** induced IL-8

**Q.** And the “NF-κB activity (in words, SAR text to Table 1)” value (shortened to “NF-κB activity”) (NF-κB [2])?
**A.** active; also recorded: most active

**Q.** What about the pEC50 (NF-κB [2]) of the same molecule?
**A.** 5.35

**Q.** With `CCCC#Cc1sc(NC(=O)c2ccc(S(=O)(=O)N3CCCCC3)cc2)nc1-c1cc(C)ccc1C` [Compound 18q, N-(4-(2,5-dimethylphenyl)-5-(pent-1-yn-1-yl)thiazol-2-yl)-4-(piperidin-1-ylsulfonyl)benzamide] as the molecule, how does the “IL-8 induction with LPS” value (IL-8) read?
**A.** significantly enhanced

**Q.** And the “IL-8 induction, compound alone” value (IL-8)?
**A.** induced IL-8

**Q.** And the “NF-κB activity” value (NF-κB [2])?
**A.** very potent; also recorded: most active

**Q.** And the pEC50 (NF-κB [2])?
**A.** 5.77

**Q.** What does the source list for `CCCC1CCN(S(=O)(=O)c2ccc(C(=O)Nc3nc(-c4cc(C)ccc4C)cs3)cc2)CC1` [Compound 54h, N-(4-(2,5-dimethylphenyl)thiazol-2-yl)-4-((4-propylpiperidin-1-yl)sulfonyl)benzamide]?
**A.** IL-8 induction with LPS (IL-8): significantly enhanced; IL-8 induction, compound alone (IL-8): induced IL-8; NF-κB activity (in words, SAR text to Table 1) (NF-κB [2]): very potent; also recorded: most active; pEC50 (NF-κB [2]): 6.05

**Q.** How did the “NF-κB activity” value (NF-κB [2]) turn out when `Cc1ccc(C)c(-c2nnc(NC(=O)c3ccc(S(=O)(=O)N4CCCCC4)cc3)s2)c1` [Compound 18f, N-(5-(2,5-dimethylphenyl)-1,3,4-thiadiazol-2-yl)-4-(piperidin-1-ylsulfonyl)benzamide] was run?
**A.** none of these molecules that replaced the thiazole functionality was active

**Q.** With `CCc1ccc(C)c(-c2csc(NC(=O)c3ccc(S(=O)(=O)N4CCCCC4)cc3)n2)c1` [Compound 12u, N-(4-(5-ethyl-2-methylphenyl)thiazol-2-yl)-4-(piperidin-1-ylsulfonyl)benzamide] as the molecule, how does the “NF-κB activity” value (NF-κB [2]) read?
**A.** regained the NF-κB activity

**Q.** Which “NF-κB activity” value (NF-κB [2]) does the source give for `Cc1cccc(C)c1-c1csc(NC(=O)c2ccc(S(=O)(=O)N3CCCCC3)cc2)n1` [Compound 12p, N-(4-(2,6-dimethylphenyl)thiazol-2-yl)-4-(piperidin-1-ylsulfonyl)benzamide] here?
**A.** retained activity

**Q.** With `CCOc1sc(NC(=O)c2ccc(S(=O)(=O)N3CCCCC3)cc2)nc1-c1cc(C)ccc1C` [Compound 18l, N-(4-(2,5-dimethylphenyl)-5-ethoxythiazol-2-yl)-4-(piperidin-1-ylsulfonyl)benzamide] as the molecule, how does the “NF-κB activity” value (NF-κB [2]) read?
**A.** partial activity

**Q.** How did the “NF-κB activity” value (NF-κB [2]) turn out when `CCN(CC)c1sc(NC(=O)c2ccc(S(=O)(=O)N3CCCCC3)cc2)nc1-c1cc(C)ccc1C` [Compound 18g, N-(5-(diethylamino)-4-(2,5-dimethylphenyl)thiazol-2-yl)-4-(piperidin-1-ylsulfonyl)benzamide] was run?
**A.** completely inactive

**Q.** How did the “NF-κB induction in the presence of LPS (in words, Fig. 6)” value (NF-κB [2]; in presence of LPS, compared to compound 1) turn out when `Cc1ccc(N=[N+]=[N-])cc1-c1csc(NC(=O)c2ccc(S(=O)(=O)N3CCCCC3)cc2)n1` [Compound 63, N-(4-(5-azido-2-methylphenyl)thiazol-2-yl)-4-(piperidin-1-ylsulfonyl)benzamide] was run?
**A.** retained activity

**Q.** Which “NF-κB activity” value (NF-κB [2]) does the source give for `Cc1ccc(C)c(-c2csc(NC(=O)c3ccc(S(=O)(=O)N4CCCCC4)c([N+](=O)[O-])c3)n2)c1` [Compound 42f, N-(4-(2,5-dimethylphenyl)thiazol-2-yl)-3-nitro-4-(piperidin-1-ylsulfonyl)benzamide] here?
**A.** decline in activity

**Q.** How did the “NF-κB activity” value (NF-κB [2]) turn out when `C#Cc1sc(NC(=O)c2ccc(S(=O)(=O)N3CCCCC3)cc2)nc1-c1cc(C)ccc1C` [Compound 18o, N-(4-(2,5-dimethylphenyl)-5-ethynylthiazol-2-yl)-4-(piperidin-1-ylsulfonyl)benzamide] was run?
**A.** weak activity

**Q.** `C#CCN(C(=O)c1ccc(S(=O)(=O)N2CCCCC2)cc1)c1nc(-c2cc(C)ccc2C)cs1` [Compound 34d, N-(4-(2,5-dimethylphenyl)thiazol-2-yl)-4-(piperidin-1-ylsulfonyl)-N-(prop-2-yn-1-yl)benzamide] was tested. Which “NF-κB activity” value (NF-κB [2]) did it give?
**A.** inactive

**Q.** `Cc1ccc(C)c(-c2cccc(NC(=O)c3ccc(S(=O)(=O)N4CCCCC4)cc3)n2)c1` [Compound 18b, N-(6-(2,5-dimethylphenyl)pyridin-2-yl)-4-(piperidin-1-ylsulfonyl)benzamide] was tested. Which “NF-κB activity” value (NF-κB [2]) did it give?
**A.** none of these molecules that replaced the thiazole functionality was active

**Q.** For `Cc1ccc(C)c(-c2csc(NCc3ccc(S(=O)(=O)N4CCCCC4)cc3)n2)c1` [Compound 34a, 4-(2,5-dimethylphenyl)-N-(4-(piperidin-1-ylsulfonyl)benzyl)thiazol-2-amine], which “NF-κB activity” value (NF-κB [2]) is on record?
**A.** inactive
